The record followed here is ChEMBL document CHEMBL4219031, “Identification and Characterization of Von Hippel-Lindau-Recruiting Proteolysis Targeting Chimeras (PROTACs) of TANK-Binding Kinase 1” (J Med Chem, 2018).

The target in assay [1] is T1, von Hippel-Lindau disease tumor suppressor/Serine/threonine-protein kinase TBK1 (Homo sapiens, UniProt Q9UHD2+P40337). Briefly: Induction of VHL-mediated TBK1 degradation in human Panc02.13 cells after 16 hrs by Western blot method relative to control. It is filed as cell-based. An outline of the steps:
(§1)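 Panc02.13 cells grown in RPMI-1640 with 15% FBS and 10 units/mL human recombinant insulin, exposed to compound for 16 h. For phospho-IRF3 read-out, TLR3 agonist Poly I:C added for the final 3 h. Cells lysed in RIPA buffer with protease/phosphatase inhibitors, lysates clarified at 16,000g, run on SDS-PAGE and immunoblotted for TBK1, pIRF3 and GAPDH.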
For orientation: A western blot detects proteins with antibodies after separation by electrophoresis.
Target sequence in this assay (P40337 whole entry, looked up, one chain of several): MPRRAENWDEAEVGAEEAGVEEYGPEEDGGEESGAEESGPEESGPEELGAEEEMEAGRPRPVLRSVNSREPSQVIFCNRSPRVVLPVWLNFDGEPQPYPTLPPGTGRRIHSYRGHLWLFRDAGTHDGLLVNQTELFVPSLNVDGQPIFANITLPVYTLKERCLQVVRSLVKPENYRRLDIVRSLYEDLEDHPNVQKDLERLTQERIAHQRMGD

The target of assay [2] is T1, von Hippel-Lindau disease tumor suppressor/Serine/threonine-protein kinase TBK1. As to the kind of experiment: Induction of VHL-mediated TBK1 degradation in human Panc02.13 cells after 16 hrs by Western blot method. It is filed as cell-based. A digest of the protocol:
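For phospho-IRF3 read-out, TLR3 agonist Poly I:C added for the final 3 h. Cells lysed in RIPA buffer with protease/phosphatase inhibitors, lysates clarified at 16,000g, run on SDS-PAGE and immunoblotted for TBK1, pIRF3 and GAPDH.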
Target sequence in this assay (P40337 whole entry, one chain of several): as the sequence (P40337 whole entry, looked up, one chain of several) above

For assay [3] the target is unchanged. As to the kind of experiment: Induction of VHL-mediated TBK1 degradation in human A549 cells harboring K-Ras mutant at 100 nM after 16 hrs by Western blot method. Format: cell-based.
Target sequence in this assay (P40337 whole entry, looked up, one chain of several): as above
The target of assay [4] is von Hippel-Lindau disease tumor suppressor/Elongin-C/Elongin-B/HIF1A (Homo sapiens, UniProt P40337+Q15369+Q15370+Q16665). As to the kind of experiment: Inhibition of His-tagged VHL/elongin B/elongin C (unknown origin) interaction with HIF1alpha preincubated for 10 mins followed by fluorescin labelled HIF1alpha peptide addition measured after 2 hrs by fluorescence polarization assay. It is filed as protein-complex assay. An outline of the steps:
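VHL coexpressed and copurified with Elongin B and C (VCB). Compound preincubated 10 min with VHL in 50 mM Tris pH 7.5, 200 mM NaCl, 2 mM DTT, 1% DMSO. Polarization converted to percent binding against control wells; IC50 from four-parameter fit.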

For assay [5], the target named is T1, von Hippel-Lindau disease tumor suppressor/Serine/threonine-protein kinase TBK1. Briefly: Induction of VHL-mediated TBK1 degradation in human Panc02.13 cells at 100 nM after 16 hrs in presence of (2S,4R)-1-((S)-2-acetamido-3,3-dimethylbutanoyl)-4-hydroxy-N-(4-(4-methylthiazol-5-yl)benzyl)pyrrolidine-2-carboxamide by Western blot method. Format: cell-based. A digest of the protocol:
as §1
Target sequence in this assay (P40337 whole entry, looked up, one chain of several): as above

Assay [6] shares this target. As to the kind of experiment: Induction of VHL-mediated TBK1 degradation in human Panc02.13 cells at 100 nM after 16 hrs in presence of proteosome inhibitor carfilzomib by Western blot method. Format: cell-based. An outline of the steps:
as §1
Target sequence in this assay (P40337 whole entry, looked up, one chain of several): as above

The target of assay [7] is von Hippel-Lindau disease tumor suppressor/Inhibitor of nuclear factor kappa-B kinase subunit epsilon (Homo sapiens) (UniProt Q14164+P40337). As to the kind of experiment: Induction of VHL-mediated IKKepsilon degradation in human Panc02.13 cells up to 3 uM after 16 hrs by Western blot method. It is filed as cell-based.
Assay [8] deals with T1, von Hippel-Lindau disease tumor suppressor/Serine/threonine-protein kinase TBK1. Briefly: Induction of VHL-mediated TBK1 degradation in human H23 cells harboring K-Ras mutant at 100 to 300 nM after 16 hrs by Western blot method. Format: cell-based.
Target sequence in this assay (P40337 whole entry, looked up, one chain of several): as above
Assay [9] has the same target. Briefly: Induction of VHL-mediated TBK1 degradation in human H1792 cells harboring K-Ras mutant at 100 to 300 nM after 16 hrs by Western blot method. Format: cell-based.
Target sequence in this assay (P40337 whole entry, looked up, one chain of several): as above
The target is the same in assay [10]. As to the kind of experiment: Induction of VHL-mediated TBK1 degradation in human H2110 cells harboring wild-type K-Ras at 100 to 300 nM after 16 hrs by Western blot method. Format: cell-based.
Assay [11] has the same target. Briefly: Induction of VHL-mediated TBK1 degradation in human HCC827 cells harboring wild-type K-Ras at 100 to 300 nM after 16 hrs by Western blot method. Format: cell-based.
Assay [12] has as its system NCI-H23. As to the kind of experiment: Antiproliferative activity against human H23 cells harboring K-Ras mutant at 10 uM after 72 hrs by CellTiter-Glo assay. Format: functional, cell-based. An outline of the steps: (§2)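 Lung cancer lines seeded at 5000 cells/well; after 24 h, compound added as 3-fold dilutions (10 μM top final concentration, 0.1% DMSO final). Incubated 72 h, then viability read by CellTiter-Glo luminescence.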

In assay [13] the test system is A549. As to the kind of experiment: Antiproliferative activity against human A549 cells harboring K-Ras mutant at 10 uM after 72 hrs by CellTiter-Glo assay. Format: functional, cell-based. An outline of the steps: as §2
On the technique in general: In ATP-based viability assays light output follows the ATP content of the culture.

Assay [14] concerns NCI-H1792. As to the kind of experiment: Antiproliferative activity against human NCI-H1792 cells harboring K-Ras mutant at 10 uM after 72 hrs by CellTiter-Glo assay. It is filed as functional, cell-based. An outline of the steps:
as §2

Assay [15] is filed under the species Homo sapiens. Briefly: Antiproliferative activity against human NCI-H2110 cells harboring wild-type K-Ras at 10 uM after 72 hrs by CellTiter-Glo assay. It is filed as functional, cell-based. A digest of the protocol:
as §2

Assay [16] has as its system HCC827. As to the kind of experiment: Antiproliferative activity against human HCC827 cells harboring wild-type K-Ras at 10 uM after 72 hrs by CellTiter-Glo assay. It is filed as functional, cell-based. A digest of the protocol:
as §2

In assay [17] the target is T1, von Hippel-Lindau disease tumor suppressor/Serine/threonine-protein kinase TBK1. As to the kind of experiment: Induction of VHL-mediated TBK1 degradation in human Panc02.13 cells at 100 nM after 16 hrs by Western blot method. Format: cell-based. An outline of the steps: as §1
For assay [18] the target is unchanged. Briefly: Induction of VHL-mediated TBK1 degradation in human Panc02.13 cells assessed as decrease in Poly(I:C)-induced in IRF3 phosphorylation at 100 nM preincubated for 16 hrs followed by Poly I:C addition measured after 3 hrs by Western blot method. It is filed as cell-based. An outline of the steps:
as §1

Assay [19] concerns the target T2, Serine/threonine-protein kinase TBK1 (Homo sapiens, UniProt Q9UHD2).
T2 sequence (Q9UHD2 whole entry): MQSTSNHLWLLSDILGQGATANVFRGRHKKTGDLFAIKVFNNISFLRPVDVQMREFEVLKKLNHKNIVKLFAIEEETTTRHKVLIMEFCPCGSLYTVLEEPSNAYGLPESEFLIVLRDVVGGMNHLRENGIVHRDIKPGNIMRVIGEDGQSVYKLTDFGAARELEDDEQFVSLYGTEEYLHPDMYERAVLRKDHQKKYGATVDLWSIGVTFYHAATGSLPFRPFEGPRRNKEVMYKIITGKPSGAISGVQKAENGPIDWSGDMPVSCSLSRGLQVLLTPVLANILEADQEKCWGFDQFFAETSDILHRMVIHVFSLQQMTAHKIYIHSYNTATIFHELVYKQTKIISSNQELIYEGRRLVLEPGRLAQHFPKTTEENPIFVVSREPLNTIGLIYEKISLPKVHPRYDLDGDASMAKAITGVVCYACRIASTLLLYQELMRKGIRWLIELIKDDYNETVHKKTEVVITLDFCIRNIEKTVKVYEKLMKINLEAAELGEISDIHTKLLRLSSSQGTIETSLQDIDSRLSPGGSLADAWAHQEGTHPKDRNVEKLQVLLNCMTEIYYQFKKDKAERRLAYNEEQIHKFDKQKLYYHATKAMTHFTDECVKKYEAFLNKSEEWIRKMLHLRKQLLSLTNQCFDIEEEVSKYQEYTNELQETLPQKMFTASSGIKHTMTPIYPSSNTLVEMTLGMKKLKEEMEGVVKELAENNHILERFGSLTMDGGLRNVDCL
Briefly: Binding affinity to human full length wild-type TBK1 expressed in mammalian expression system.

For assay [20], the target named is T1, von Hippel-Lindau disease tumor suppressor/Serine/threonine-protein kinase TBK1. Briefly: Induction of VHL-mediated TBK1 degradation in human Panc02.13 cells at 0.1 to 1 uM after 16 hrs by Western blot method. Format: cell-based. A digest of the protocol: as §1
In assay [21] the target is T3, Serine/threonine-protein kinase TBK1 (Homo sapiens) (UniProt Q9UHD2).
T3 sequence (whole entry): T2 sequence (Q9UHD2 whole entry)
Briefly: Antagonist activity at TBK1 in human Panc02.13 cells assessed as decrease in Poly(I:C)-induced IRF3 phosphorylation preincubated for 16 hrs followed by Poly I:C addition measured after 3 hrs by Western blot method. Format: cell-based. A digest of the protocol:
as §1

For assay [22], the target named is T1, von Hippel-Lindau disease tumor suppressor/Serine/threonine-protein kinase TBK1. Briefly: Induction of VHL-mediated TBK1 degradation in human Panc02.13 cells at 1 uM after 16 hrs by Western blot method. Format: cell-based. A digest of the protocol:
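Panc02.13 cells grown in RPMI-1640 with 15% FBS and 10 units/mL human recombinant insulin; compound exposure 16 h, with TLR3 agonist Poly I:C added for the final 3 h. Cells lysed in RIPA buffer with protease and phosphatase inhibitors, lysates clarified at 16,000g for 10 min, resolved by SDS-PAGE and immunoblotted for TBK1, with GAPDH as loading control.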

SMILES strings stand for the structures. Calls of active or inactive are those of the source. The calls are words filed in the database; no cut-off is given here.

Chain of von Hippel-Lindau disease tumor suppressor/Elongin-C/Elongin-B/HIF1A (P40337 whole entry, looked up): as the sequence (P40337 whole entry, looked up, one chain of several) above
Chain of von Hippel-Lindau disease tumor suppressor/Elongin-C/Elongin-B/HIF1A (Q15369 whole entry, looked up): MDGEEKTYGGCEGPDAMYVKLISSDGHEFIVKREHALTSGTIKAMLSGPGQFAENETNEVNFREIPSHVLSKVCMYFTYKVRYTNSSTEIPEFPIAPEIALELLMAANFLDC
Chain of von Hippel-Lindau disease tumor suppressor/Elongin-C/Elongin-B/HIF1A (Q15370 whole entry, looked up): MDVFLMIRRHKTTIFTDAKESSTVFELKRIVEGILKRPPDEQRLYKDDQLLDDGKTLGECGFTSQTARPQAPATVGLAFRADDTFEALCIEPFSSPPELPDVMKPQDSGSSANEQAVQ
Chain of von Hippel-Lindau disease tumor suppressor/Elongin-C/Elongin-B/HIF1A (Q16665 whole entry, looked up): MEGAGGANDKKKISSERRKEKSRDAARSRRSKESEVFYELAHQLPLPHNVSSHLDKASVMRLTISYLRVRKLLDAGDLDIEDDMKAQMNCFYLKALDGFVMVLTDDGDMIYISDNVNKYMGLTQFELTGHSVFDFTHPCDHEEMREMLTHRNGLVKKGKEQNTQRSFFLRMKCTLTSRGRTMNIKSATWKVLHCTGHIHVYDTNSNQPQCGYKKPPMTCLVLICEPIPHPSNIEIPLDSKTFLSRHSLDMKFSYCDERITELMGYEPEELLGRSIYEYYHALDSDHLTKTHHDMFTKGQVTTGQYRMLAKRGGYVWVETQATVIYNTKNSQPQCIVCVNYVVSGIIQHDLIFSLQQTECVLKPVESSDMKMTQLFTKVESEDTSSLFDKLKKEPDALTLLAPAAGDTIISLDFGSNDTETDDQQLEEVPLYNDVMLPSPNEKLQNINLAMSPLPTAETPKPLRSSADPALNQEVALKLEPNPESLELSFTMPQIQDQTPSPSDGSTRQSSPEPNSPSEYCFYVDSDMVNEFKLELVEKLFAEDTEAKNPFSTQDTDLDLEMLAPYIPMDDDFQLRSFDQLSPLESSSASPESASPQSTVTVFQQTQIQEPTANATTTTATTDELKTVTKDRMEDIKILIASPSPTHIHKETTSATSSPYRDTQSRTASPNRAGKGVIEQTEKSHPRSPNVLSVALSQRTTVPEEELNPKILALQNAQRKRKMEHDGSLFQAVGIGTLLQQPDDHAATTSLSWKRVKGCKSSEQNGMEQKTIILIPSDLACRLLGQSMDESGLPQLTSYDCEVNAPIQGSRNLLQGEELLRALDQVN
Chain of von Hippel-Lindau disease tumor suppressor/Inhibitor of nuclear factor kappa-B kinase subunit epsilon (Homo sapiens) (P40337 whole entry, looked up): as the sequence (P40337 whole entry, looked up, one chain of several) above
Chain of von Hippel-Lindau disease tumor suppressor/Inhibitor of nuclear factor kappa-B kinase subunit epsilon (Homo sapiens) (Q14164 whole entry, looked up): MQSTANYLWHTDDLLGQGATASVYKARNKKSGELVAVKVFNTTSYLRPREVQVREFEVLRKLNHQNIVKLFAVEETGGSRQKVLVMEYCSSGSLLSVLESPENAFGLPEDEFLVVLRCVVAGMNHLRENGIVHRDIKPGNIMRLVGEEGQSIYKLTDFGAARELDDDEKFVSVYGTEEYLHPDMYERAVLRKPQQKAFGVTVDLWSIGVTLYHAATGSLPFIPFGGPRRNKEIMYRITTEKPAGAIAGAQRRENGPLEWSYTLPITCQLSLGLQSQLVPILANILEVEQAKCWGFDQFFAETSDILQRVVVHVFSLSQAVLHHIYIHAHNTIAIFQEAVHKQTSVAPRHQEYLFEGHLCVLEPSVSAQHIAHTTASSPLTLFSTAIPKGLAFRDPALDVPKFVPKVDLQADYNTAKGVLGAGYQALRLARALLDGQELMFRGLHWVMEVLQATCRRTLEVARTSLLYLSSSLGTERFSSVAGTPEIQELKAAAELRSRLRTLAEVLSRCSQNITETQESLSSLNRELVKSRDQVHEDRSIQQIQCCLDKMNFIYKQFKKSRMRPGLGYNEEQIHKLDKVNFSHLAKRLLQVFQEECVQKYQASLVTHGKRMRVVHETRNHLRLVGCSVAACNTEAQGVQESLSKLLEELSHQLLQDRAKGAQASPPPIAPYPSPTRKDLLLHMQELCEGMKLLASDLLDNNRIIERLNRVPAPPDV

A word on the Emax: it is the size of the effect at its maximum, as opposed to the concentration needed. One may read the DC50 as the midpoint of the concentration-degradation curve. Read a high DC50 as degradation only at high concentration. What is called IC50 is the concentration that gives 50% inhibition. A higher IC50 goes with weaker potency. In assay [1], `Cc1ncsc1-c1ccc(CNC(=O)[C@@H]2C[C@@H](O)CN2C(=O)[C@@H](NC(=O)COCCCOCCCCOCCCOc2ccc(Nc3ncc(Br)c(NCCCN(C)C(=O)C4CCC4)n3)cc2)C(C)(C)C)cc1` had a maximum response (Emax) of 96%. For the same compound, the DC50 in assay [2] was in the range of 9 to 12 nM. The outcome in assay [3], in [8], in assay [9], in [10], in assay [11] and in assay [17] was Active. In addition, the result in [18] was Active. Moreover, in assay [4], the IC50 was determined as 4900 nM. Also, the result in assay [5], in assay [6], in assay [7], in assay [12], in [13] and in [14] was inactive. Also, the result in [15] and in assay [16] was inactive.

Broadly, the Kd is the equilibrium constant for the complex coming apart. Take `Cc1ncsc1-c1ccc(CNC(=O)[C@@H]2C[C@H](O)CN2C(=O)[C@@H](NC(=O)COCCCOCCCCOCCCOc2ccc(Nc3ncc(Br)c(NCCCN(C)C(=O)C4CCC4)n3)cc2)C(C)(C)C)cc1`: in assay [19], the affinity, expressed as Kd, was 5.9 nM. This compound also gave a concentration for half-maximal inhibition (IC50) in assay [4] of more than 100000 nM. For the same compound, in assay [20], the result was inactive. In addition, the inhibition entry in assay [21] is “Active”.

Regarding `Cc1ncsc1-c1ccc(CNC(=O)[C@@H]2C[C@@H](O)CN2C(=O)CNC(=O)COCCCOCCCCOCCCOc2ccc(Nc3ncc(Br)c(NCCCN(C)C(=O)C4CCC4)n3)cc2)cc1`, the maximal response (Emax) in assay [1] amounted to 0%. In addition, the half-maximal degradation concentration (DC50) in [2] is more than 1000 nM. In [4], this compound gave an IC50 of more than 100000 nM.

With `CCC[C@H](NC(=O)COCCCOCCCCOCCCOc1ccc(Nc2ncc(Br)c(NCCCN(C)C(=O)C3CCC3)n2)cc1)C(=O)N1C[C@H](O)C[C@H]1C(=O)NCc1ccc(-c2scnc2C)cc1`, in assay [1], the Emax amounted to 75%. This compound returned a 50% degradation concentration (DC50) in assay [2] of 288 nM. The compound also came in with an IC50 in [4] of 16000 nM.

Compound `CCOc1ccc(Nc2ncc(Br)c(NCCCN(C)C(=O)C3CCC3)n2)cc1` gave a Kd in [19] of 1.3 nM. In [2], the DC50 is more than 1000 nM. Besides, the result in [22] was inactive.
